Experimental data reported in PubChem BioAssay.
Calls of active or inactive are those of the source.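 How the source made its calls, unless noted: active means a full or partial loss of lipid-probe fluorescence in the fish gall bladder, intestine or both, judged by eye; inactive means no fluorescence loss, or compound toxic to the fish.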

Assay: inhibitors of larval lipid processing in zebrafish, primary screen, whole organism, PED6 fluorescence, gall bladder and intestine (AID 686);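 further: larvae 5 to 7 days old with five fish per well; signal comes from phospholipase A2 cleavage of quenched PED6 carried via bile; overnight exposure to compound and PED6 before scoring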
Details: Zebrafish larvae PED6 lipid processing, fluorescence scoring; screened at 20 µM (by protocol)
In short: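 Test system – live zebrafish larvae aged 5-7 days, whole organism · Buffer or medium – E3 fish medium · Reagent – quenched phospholipase substrate PED6, 100 nM final, ingested by larvae · Doses – 20 µM single dose · Incubation – overnight compound and PED6 incubation · Technique – visual fluorescence microscopy scoring of gall bladder, gut · Read-out basis – visual per-well fluorescence inhibition score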

Row | Structure (SMILES) | outcome
1 | CCOc1cccc(N2C(=O)CC(N(CCc3ccc(OC)c(OC)c3)C(=O)CC)C2=O)c1 (stereo not given) | inactive
2 | CCOC(=O)CNC(=O)CNC(=O)c1ccc(OCC(C)C)cc1 | inactive
3 | COc1cc(C(=O)Nc2ccc(O)cc2C(=O)O)ccc1OC(C)=O | inactive
4 | Cc1cc(C)n(CC2CC(=O)N(c3ccc(F)c(Cl)c3)C2=O)n1 (stereo not given) | inactive
5 | COC(=O)c1ccc(C2/C(=C(\O)c3cccc(OC)c3)C(=O)C(=O)N2CCCN(C)C)cc1 (stereo not given) | inactive
6 | CCCC(CCC(=O)Nc1ccc(C(=O)OCC)cc1)C(=O)O (stereo not given) | inactive
7 | C=C(C)CSc1nc(N)c2c3c(sc2n1)CCC3 | inactive
8 | CCCCOC(=O)CCc1nc2ccccc2[nH]1 | inactive
9 | CCc1nc2c(sc3nc(N4CCOCC4)c4c(c32)CC(C)(C)OC4)c(=O)o1 | inactive
10 | COc1ccccc1-n1c(N)c(C(=O)NCC2CCCO2)c2nc3ccccc3nc21 (stereo not given) | inactive
11 | CCC(=O)NC1(C(F)(F)F)C(=O)Nc2c1c(=O)[nH]c(=O)n2Cc1ccco1 (stereo not given) | inactive
12 | Cn1c(=O)[nH]c2cc(Cl)cnc21 | inactive
13 | O=C(COc1ccc(-c2nnc(N3CCCCC3)c3ccccc23)cc1)N1CCCCC1 | inactive
14 | Cc1cccc(-c2nc(C#N)c(NC3CCCCC3)o2)c1 | inactive
15 | CCCCSc1nnc2n(CCc3ccccc3)c(=O)c3c4c(sc3n12)COC(C)(C)C4 | inactive
16 | CCCCc1nc(NCC2CCCO2)c(C#N)c2c1COC(C)(C)C2 (stereo not given) | inactive
17 | Clc1ccc(-n2ncc3c(N4CCCC4)ncnc32)cc1 | inactive
18 | COCCOC(=O)c1c(C)oc2ccc(OC(=O)COc3c(F)c(F)c(F)c(F)c3F)cc12 | inactive
19 | CCc1cc(=O)oc2cc(C)c(CN3CCCC3)c(O)c12 | inactive
20 | O=c1[nH]c2sc3c(c2c(=O)n1Cc1ccccc1)CCC3 | inactive

Row | Structure (SMILES) | outcome
21 | CCOC(=O)CCNc1n[nH]c(=O)[nH]c1=O | inactive
22 | COc1ccc(C2C=C(c3ccc(C)cc3)Nc3ncnn32)cc1 (stereo not given) | inactive
23 | CCc1nc(N2CCOCC2)c(C#N)c2c1CCCC2 | inactive
24 | COc1ccccc1C1/C(=C(/O)c2ccc(C)cc2)C(=O)C(=O)N1CCN1CCOCC1 (stereo not given) | inactive
25 | N#CC(C#N)C(c1ccsc1)c1c(-c2ccccc2)[nH][nH]c1=O (stereo not given) | inactive
26 | O=C(c1ccc(=O)oc1)N1CCN(C(c2ccccc2)c2ccccc2)CC1 | inactive
27 | Nc1ccc2c3c(cccc13)CC2 | inactive
28 | COCCNC(=O)C(C#N)c1nc2ccccc2nc1N1CCN(Cc2ccc3c(c2)OCO3)CC1 (stereo not given) | inactive
29 | Cc1ccc(Cn2ncc3c(N4CCN(Cc5ccc(Cl)cc5)CC4)ncnc32)cc1 | inactive
30 | COC(=O)c1[nH]c2ccc(Cl)cc2c1NC(=O)C1CC1 | inactive
31 | CCCOc1ccccc1C(=O)NCCCC(=O)O | inactive
32 | CCCOc1cccc(C2/C(=C(/O)c3ccc(F)cc3)C(=O)C(=O)N2CCN(C)C)c1 (stereo not given) | inactive
33 | CCN(CC)c1nc(C)c2c(c1C#N)CC(C)(C)OC2 | inactive
34 | CCC(=O)N(Cc1cccs1)C1CCOC(C)(C)C1 (stereo not given) | inactive
35 | CCC(=O)Nc1c(C#N)c2nc3ccccc3nc2n1C1CCCCC1 | inactive
36 | O=C(CN1C(=O)c2ccccc2S1(=O)=O)NCCSCc1ccco1 | inactive
37 | CC12CN3CC(C)(CN(C1)C3c1ccc(Br)cc1O)C2 (stereo not given) | inactive
38 | Clc1ccc(COc2ccccn2)c(Cl)c1 | inactive
39 | CC1(C)NC(=O)N(CC(O)COc2cc3ccccc3cc2C(=O)N2CCCCC2)C1=O (stereo not given) | inactive
40 | Cc1ccc(N(CN2C(=O)C3CC=CCC3C2=O)C(=O)c2ccco2)cc1Cl (stereo not given) | inactive

Assay: loss of swimming-algae plug formation – whole organism, Chlamydomonas reinhardtii, WT vs cilia-less mutant, absorbance, 96-well, primary screen (AID 463189;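 active means inhibition at or above 50% relative to wild type and mutant plate controls; inactive means inhibition below 50%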;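 further: 0% = wild type cc124 cells in DMSO and 100% = ciliumless bld1 mutant cells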)
Details: Chlamydomonas reinhardtii gravitaxis, OD600 absorbance, 2 days; at 10 µM; stronger effect = higher value

Row | Structure (SMILES) | inhibition
41 | CCOc1cccc(N2C(=O)CC(N(CCc3ccc(OC)c(OC)c3)C(=O)CC)C2=O)c1 (stereo not given) | -0.122% (inactive)
42 | CCOC(=O)CNC(=O)CNC(=O)c1ccc(OCC(C)C)cc1 | -6.07% (inactive)
43 | COc1cc(C(=O)Nc2ccc(O)cc2C(=O)O)ccc1OC(C)=O | 13.9% (inactive)
44 | Cc1cc(C)n(CC2CC(=O)N(c3ccc(F)c(Cl)c3)C2=O)n1 (stereo not given) | -11.1% (inactive)
45 | COC(=O)c1ccc(C2/C(=C(\O)c3cccc(OC)c3)C(=O)C(=O)N2CCCN(C)C)cc1 (stereo not given) | 20.5% (inactive)
46 | CCCC(CCC(=O)Nc1ccc(C(=O)OCC)cc1)C(=O)O (stereo not given) | -0.026% (inactive)
47 | C=C(C)CSc1nc(N)c2c3c(sc2n1)CCC3 | -7.33% (inactive)
48 | CCCCOC(=O)CCc1nc2ccccc2[nH]1 | 8.4% (inactive)
49 | CCc1nc2c(sc3nc(N4CCOCC4)c4c(c32)CC(C)(C)OC4)c(=O)o1 | -8.15% (inactive)
50 | COc1ccccc1-n1c(N)c(C(=O)NCC2CCCO2)c2nc3ccccc3nc21 (stereo not given) | 19.9% (inactive)
51 | CCC(=O)NC1(C(F)(F)F)C(=O)Nc2c1c(=O)[nH]c(=O)n2Cc1ccco1 (stereo not given) | 9.21% (inactive)
52 | Cn1c(=O)[nH]c2cc(Cl)cnc21 | 9.47% (inactive)
53 | O=C(COc1ccc(-c2nnc(N3CCCCC3)c3ccccc23)cc1)N1CCCCC1 | 34.6% (inactive)
54 | Cc1cccc(-c2nc(C#N)c(NC3CCCCC3)o2)c1 | -0.036% (inactive)
55 | CCCCSc1nnc2n(CCc3ccccc3)c(=O)c3c4c(sc3n12)COC(C)(C)C4 | 129% (active)
56 | CCCCc1nc(NCC2CCCO2)c(C#N)c2c1COC(C)(C)C2 (stereo not given) | -8.27% (inactive)
57 | Clc1ccc(-n2ncc3c(N4CCCC4)ncnc32)cc1 | 134% (active)
58 | COCCOC(=O)c1c(C)oc2ccc(OC(=O)COc3c(F)c(F)c(F)c(F)c3F)cc12 | -9.48% (inactive)
59 | CCc1cc(=O)oc2cc(C)c(CN3CCCC3)c(O)c12 | 3.29% (inactive)
60 | O=c1[nH]c2sc3c(c2c(=O)n1Cc1ccccc1)CCC3 | -9.09% (inactive)

Row | Structure (SMILES) | inhibition
61 | CCOC(=O)CCNc1n[nH]c(=O)[nH]c1=O | -1.35% (inactive)
62 | COc1ccc(C2C=C(c3ccc(C)cc3)Nc3ncnn32)cc1 (stereo not given) | 2.98% (inactive)
63 | CCc1nc(N2CCOCC2)c(C#N)c2c1CCCC2 | 29.5% (inactive)
64 | COc1ccccc1C1/C(=C(/O)c2ccc(C)cc2)C(=O)C(=O)N1CCN1CCOCC1 (stereo not given) | 0.641% (inactive)
65 | N#CC(C#N)C(c1ccsc1)c1c(-c2ccccc2)[nH][nH]c1=O (stereo not given) | 3.19% (inactive)
66 | O=C(c1ccc(=O)oc1)N1CCN(C(c2ccccc2)c2ccccc2)CC1 | 4.32% (inactive)
67 | Nc1ccc2c3c(cccc13)CC2 | -6.34% (inactive)
68 | COCCNC(=O)C(C#N)c1nc2ccccc2nc1N1CCN(Cc2ccc3c(c2)OCO3)CC1 (stereo not given) | 4.28% (inactive)
69 | Cc1ccc(Cn2ncc3c(N4CCN(Cc5ccc(Cl)cc5)CC4)ncnc32)cc1 | 60.8% (active)
70 | COC(=O)c1[nH]c2ccc(Cl)cc2c1NC(=O)C1CC1 | -10.7% (inactive)
71 | CCCOc1ccccc1C(=O)NCCCC(=O)O | 23.9% (inactive)
72 | CCCOc1cccc(C2/C(=C(/O)c3ccc(F)cc3)C(=O)C(=O)N2CCN(C)C)c1 (stereo not given) | 12.9% (inactive)
73 | CCN(CC)c1nc(C)c2c(c1C#N)CC(C)(C)OC2 | -9.09% (inactive)
74 | CCC(=O)N(Cc1cccs1)C1CCOC(C)(C)C1 (stereo not given) | 11.9% (inactive)
75 | CCC(=O)Nc1c(C#N)c2nc3ccccc3nc2n1C1CCCCC1 | 18.8% (inactive)
76 | O=C(CN1C(=O)c2ccccc2S1(=O)=O)NCCSCc1ccco1 | -7.41% (inactive)
77 | CC12CN3CC(C)(CN(C1)C3c1ccc(Br)cc1O)C2 (stereo not given) | 4.37% (inactive)
78 | Clc1ccc(COc2ccccn2)c(Cl)c1 | -0.499% (inactive)
79 | CC1(C)NC(=O)N(CC(O)COc2cc3ccccc3cc2C(=O)N2CCCCC2)C1=O (stereo not given) | 33.9% (inactive)
80 | Cc1ccc(N(CN2C(=O)C3CC=CCC3C2=O)C(=O)c2ccco2)cc1Cl (stereo not given) | 30.1% (inactive)
